# Source: ChEMBL document CHEMBL4414545, “Beta-Glucuronidase Catalyzes Deconjugation and Activation of Curcumin-Glucuronide in Bone” (J Nat Prod, 2019)
# Experiments:
# [1] = Drug metabolism in C57BL/6J mouse assessed as level of curcumin-glucuronide in serum at 500 mg/kg administered via oral gavage measured after 30 mins by LC-MS analysis; assay type: ADME, organism-based; conditions: in vivo, 0.5 h, read-out: Ct
# Procedure, shortened: (§1)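 Oral gavage of curcumin, 500 mg/kg in DMSO, to C57BL/6J or C3H/HeJ mice, n=3–4/group. Serum and marrow were taken 30 min post-dose. Marrow pellets from leg centrifugation were resuspended in 50 mM sodium acetate pH 5 and kept 2 h on ice; supernatants were used. Aglycone curcumin and curcumin-glucuronide were quantified by LC/MS, with marrow values adjusted to pellet volume.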
# [2] = AUC (0 to infinity) in C57BL/6J mouse serum at 500 mg/kg administered via oral gavage measured after 30 mins by LC-MS analysis; assay type: ADME, organism-based; parameters: dose 500 mg/kg, route oral, time infinity
# Procedure, shortened: (§2)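 Female 4-week C57BL/6J mice given a single oral gavage of curcumin, 500 mg/kg in DMSO. Serum and bone marrow were collected under isoflurane at the indicated times up to 48 h, n=4/group. Total curcumin (aglycone plus glucuronide) was measured by LC/MS with d6-curcumin standards. PK parameters came from noncompartmental analysis after extravascular dosing.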
# [3] = Ratio of AUC (0 to infinity) in C57BL/6J mouse serum to AUC (0 to infinity) in C57BL/6J mouse bone marrow at 500 mg/kg administered via oral gavage; assay type: ADME, organism-based; conditions: in vivo
# [4] = Drug metabolism in C3H/HeJ mouse exhibiting decrease in GUSB activity assessed as level of curcumin-glucuronide in bone marrow at 500 mg/kg administered via oral gavage measured after 30 mins by LC-MS analysis; assay type: ADME, organism-based; conditions: read-out: Ct, in vivo, 0.5 h; procedure, shortened: as §1
# [5] = Drug metabolism in C57BL/6J mouse assessed as level of curcumin-glucuronide in bone marrow at 500 mg/kg administered via oral gavage measured after 30 mins by LC-MS analysis; assay type: ADME, organism-based; conditions: in vivo, 0.5 h, read-out: Ct; procedure, shortened: as §1
# [6] = Drug metabolism in C57BL/6J mouse assessed as level of curcumin-glucuronide in serum at 100 mg/kg, ip measured after 20 mins by LC-MS analysis; assay type: ADME, organism-based; conditions: in vivo, read-out: Ct
# Procedure, shortened: (§3)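 Curcumin at 100 mg/kg in DMSO was given ip to 15-week C57BL/6J, C3H/HeJ or mps/mps (GUSB-null) mice, n=3–4/group. Serum and marrow were harvested 20 min later. Marrow was resuspended in 50 mM sodium acetate pH 5 for 2 h on ice. Aglycone and glucuronidated curcumin were measured by LC/MS, with marrow values corrected to the original pellet volume.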
# [7] = Cmax in C57BL/6J mouse serum at 500 mg/kg administered via oral gavage measured after 30 mins by LC-MS analysis; assay type: ADME, organism-based; parameters: dose 500 mg/kg, route oral; procedure, shortened: as §2
# [8] = Drug concentration in C3H/HeJ mouse exhibiting decrease in GUSB activity assessed as level of aglycone curcumin in bone marrow at 100 mg/kg, ip measured after 20 mins by LC-MS analysis; assay type: ADME, organism-based; conditions: in vivo, read-out: Ct; procedure, shortened: as §3
# [9] = Ratio of drug concentration in C57BL/6J mouse bone marrow to drug concentration in C57BL/6J mouse serum; assay type: ADME
# [10] = Drug concentration in mps/mps mutant mouse assessed as level of aglycone curcumin in bone marrow at 100 mg/kg, ip measured after 20 mins by LC-MS analysis; assay type: ADME, organism-based; conditions: in vivo, read-out: Ct; procedure, shortened: as §3
# [11] = Drug metabolism in C3H/HeJ mouse exhibiting decrease in GUSB activity assessed as level of curcumin-glucuronide in serum at 500 mg/kg administered via oral gavage measured after 30 mins by LC-MS analysis; assay type: ADME, organism-based; conditions: in vivo, 0.5 h, read-out: Ct; procedure, shortened: as §1
# [12] = Cmax in C57BL/6J mouse bone marrow at 500 mg/kg administered via oral gavage measured after 30 mins by LC-MS analysis; assay type: ADME, organism-based; parameters: dose 500 mg/kg, route oral; procedure, shortened: as §2
# RAW264.7 [13] = experiment: Cytotoxicity against murine RAW264.7 cells assessed as effect on cell viability at 3 uM; assay type: cell-based; conditions: mouse, raw264.7, 3 µM
# [14] = Drug concentration in C57BL/6J mouse assessed as level of aglycone curcumin in bone marrow at 100 mg/kg, ip measured after 20 mins by LC-MS analysis; assay type: ADME, organism-based; conditions: in vivo, read-out: Ct; procedure, shortened: as §3
# RAW264.7 [15] = experiment: Inhibition of RANKL-induced osteoclastogenesis in murine RAW264.7 cells assessed as formation of TRAP positive multinucleated osteoclasts pretreated for 4 hrs followed by RANKL addition measured after 72 hrs; assay type: functional, cell-based; conditions: Mus musculus
# Procedure, shortened: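 RAW 264.7 cells, used within 10 passages, were seeded at 5×10^3/well in DMEM with 10% FBS and allowed to adhere overnight at 37°C. Cells were pretreated 4 h with aglycone curcumin or curcumin-glucuronide, then given RANKL (50 ng/mL final) for 72 h. TRAP-positive multinucleated osteoclasts were counted, n=4/group.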
# [16] = Drug concentration in C3H/HeJ mouse exhibiting decrease in GUSB activity assessed as level of curcumin-glucuronide in bone marrow at 100 mg/kg, ip measured after 20 mins by LC-MS analysis; assay type: ADME, organism-based; conditions: in vivo, read-out: Ct; procedure, shortened: as §3
# [17] = AUC (0 to 48 hrs) in C57BL/6J mouse bone marrow at 500 mg/kg administered via oral gavage measured after 30 mins by LC-MS analysis; assay type: ADME, organism-based; parameters: time < 48 hr, dose 500 mg/kg, route oral; procedure, shortened: as §2
# [18] = Prodrug conversion in C57BL/6J mouse serum assessed as effect on aglycone curcumin level at 500 mg/kg administered via oral gavage incubated for 30 mins followed by resuspension in sodium acetate buffer at pH 5 measured after 2 hrs in presence of saccharolactone by LC-MS analysis; assay type: ADME, organism-based; conditions: in vivo, pH 5, 500 mg/kg
# [19] = Prodrug conversion in C57BL/6J mouse bone marrow assessed as beta-glucuronidase mediated effect on aglycone curcumin level at 500 mg/kg administered via oral gavage incubated for 30 mins followed by resuspension in sodium acetate buffer at pH 5 measured after 2 hrs in presence of saccharolactone by LC-MS analysis; assay type: ADME, organism-based; conditions: in vivo, pH 5, 500 mg/kg
# Procedure, shortened: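 C57BL/6J mice were gavaged with curcumin at 500 mg/kg, and marrow was harvested 30 min later. Marrow was resuspended in 50 mM sodium acetate pH 5 with or without 10 mM saccharolactone, or mice received saccharolactone 1 g/kg ip in saline 1 h before curcumin. Suspensions were kept 2 h on ice, and aglycone curcumin (% of total) was measured by LC/MS, n=3–4/group.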
# [20] = Half-life in C57BL/6J mouse bone marrow at 500 mg/kg administered via oral gavage measured after 30 mins by LC-MS analysis; assay type: ADME, organism-based; conditions: in vivo, 0.5 h; procedure, shortened: as §2
# [21] = Drug metabolism in C3H/HeJ mouse exhibiting decrease in GUSB activity assessed as level of curcumin-glucuronide in serum at 100 mg/kg, ip measured after 20 mins by LC-MS analysis; assay type: ADME, organism-based; conditions: in vivo, read-out: Ct; procedure, shortened: as §3
# [22] = Drug concentration in C57BL/6J mouse assessed as level of aglycone curcumin in serum at 100 mg/kg, ip measured after 20 mins by LC-MS analysis; assay type: ADME, organism-based; conditions: in vivo, read-out: Ct; procedure, shortened: as §3
# [23] = Tmax in C57BL/6J mouse bone marrow at 500 mg/kg administered via oral gavage measured after 30 mins by LC-MS analysis; assay type: ADME, organism-based; procedure, shortened: as §2
# [24] = Drug concentration in C3H/HeJ mouse exhibiting decrease in GUSB activity assessed as level of aglycone curcumin in bone marrow at 500 mg/kg administered via oral gavage measured after 30 mins by LC-MS analysis; assay type: ADME, organism-based; conditions: in vivo, 0.5 h, read-out: Ct; procedure, shortened: as §1
# [25] = Tmax in C57BL/6J mouse serum at 500 mg/kg administered via oral gavage measured after 30 mins by LC-MS analysis; assay type: ADME, organism-based; procedure, shortened: as §2
# [26] = Half-life in C57BL/6J mouse serum at 500 mg/kg administered via oral gavage measured after 30 mins by LC-MS analysis; assay type: ADME, organism-based; conditions: in vivo, 0.5 h; procedure, shortened: as §2
# [27] = Drug concentration in C3H/HeJ mouse exhibiting decrease in GUSB activity assessed as level of aglycone curcumin in serum at 100 mg/kg, ip measured after 20 mins by LC-MS analysis; assay type: ADME, organism-based; conditions: in vivo, read-out: Ct; procedure, shortened: as §3
# [28] = Drug concentration in C57BL/6J mouse assessed as level of aglycone curcumin in serum at 500 mg/kg administered via oral gavage measured after 30 mins by LC-MS analysis; assay type: ADME, organism-based; conditions: in vivo, 0.5 h, read-out: Ct; procedure, shortened: as §1
# [29] = Drug metabolism in C57BL/6J mouse assessed as level of curcumin-glucuronide in bone marrow at 100 mg/kg, ip measured after 20 mins by LC-MS analysis; assay type: ADME, organism-based; conditions: in vivo, read-out: Ct; procedure, shortened: as §3
# [30] = Drug concentration in C57BL/6J mouse assessed as level of aglycone curcumin in bone marrow at 500 mg/kg administered via oral gavage measured after 30 mins by LC-MS analysis; assay type: ADME, organism-based; conditions: in vivo, 0.5 h, read-out: Ct; procedure, shortened: as §1
# [31] = Ratio of AUC (0 to 48 hrs) in C57BL/6J mouse serum to AUC (0 to 48 hrs) in C57BL/6J mouse bone marrow at 500 mg/kg administered via oral gavage; assay type: ADME, organism-based; conditions: in vivo
# [32] = AUC (0 to infinity) in C57BL/6J mouse bone marrow at 500 mg/kg administered via oral gavage measured after 30 mins by LC-MS analysis; assay type: ADME, organism-based; parameters: dose 500 mg/kg, route oral, time infinity; procedure, shortened: as §2
# [33] = Drug metabolism in mps/mps mutant mouse assessed as level of curcumin-glucuronide in serum at 100 mg/kg, ip measured after 20 mins by LC-MS analysis; assay type: ADME, organism-based; conditions: in vivo, read-out: Ct; procedure, shortened: as §3
# [34] = AUC (0 to 48 hrs) in C57BL/6J mouse serum at 500 mg/kg administered via oral gavage measured after 30 mins by LC-MS analysis; assay type: ADME, organism-based; parameters: time < 48 hr, dose 500 mg/kg, route oral; procedure, shortened: as §2
# [35] = Drug concentration in mps/mps mutant mouse assessed as level of aglycone curcumin in serum at 100 mg/kg, ip measured after 20 mins by LC-MS analysis; assay type: ADME, organism-based; conditions: in vivo, read-out: Ct; procedure, shortened: as §3
compound,measurement,setting,value
COc1cc(/C=C/C(=O)CC(=O)/C=C/c2ccc(O)c(OC)c2)ccc1O [CURCUMIN],concentration,[1],82700 nM
same,AUC(0-inf),[2],488 µM·h
same,Ratio,[3],10
same,concentration,[4],1190 nM
same,concentration,[5],360 nM
same,concentration,[6],92700 nM
same,Cmax,[7],106000 nM
same,concentration,[8],500 nM
same,Kp,[9],3
same,concentration,[10],400 nM
same,concentration,[11],80000 nM
same,Cmax,[12],5900 nM
same,Activity,RAW264.7 [13],Non-Toxic
same,concentration,[14],1900 nM
same,IC50,RAW264.7 [15],3000 nM
same,concentration,[16],2700 nM
same,AUC(0-t) at 48 h,[17],48 µM·h
same,Drug metabolism,[18],Metabolite_Detected
same,Drug metabolism,[19],Metabolite_Detected
same,t1/2,[20],468 min
same,concentration,[21],92100 nM
same,concentration,[22],7200 nM
same,Tmax,[23],30 min
same,concentration,[24],470 nM
same,Tmax,[25],30 min
same,t1/2,[26],264 min
same,concentration,[27],2800 nM
same,concentration,[28],170 nM
same,concentration,[29],1300 nM
same,concentration,[30],1140 nM
same,Ratio,[31],10
same,AUC(0-inf),[32],48.3 µM·h
same,concentration,[33],151000 nM
same,AUC(0-t) at 48 h,[34],487 µM·h
same,concentration,[35],22800 nM
